Source: ChEMBL document CHEMBL1145131, “Structure-based design, synthesis, and biological evaluation of irreversible human rhinovirus 3C protease inhibitors. 8. Pharmacological optimization of orally bioavailable 2-pyridone-containing peptidomimetics” (J Med Chem, 2003)
≈ marks a conversion by molar mass, not a printed value.

Key:
[1] = biological target: T1, Human rhinovirus A protease (Human rhinovirus sp.) (UniProt Q4U254);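 also: inhibition of the human rhinovirus 3C protease enzyme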
T1 sequence (whole entry): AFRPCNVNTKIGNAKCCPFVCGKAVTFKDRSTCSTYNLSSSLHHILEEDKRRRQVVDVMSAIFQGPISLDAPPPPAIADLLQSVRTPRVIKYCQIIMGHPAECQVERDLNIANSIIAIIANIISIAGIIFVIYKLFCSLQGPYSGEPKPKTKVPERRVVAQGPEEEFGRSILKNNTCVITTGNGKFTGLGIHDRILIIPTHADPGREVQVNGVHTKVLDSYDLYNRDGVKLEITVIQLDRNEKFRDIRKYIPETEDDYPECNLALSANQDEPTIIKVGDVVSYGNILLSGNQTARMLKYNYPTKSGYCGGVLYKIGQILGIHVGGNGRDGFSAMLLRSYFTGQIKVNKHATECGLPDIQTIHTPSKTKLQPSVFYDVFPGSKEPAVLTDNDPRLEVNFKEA

Enterovirus [2] = experiment: In vitro antirhinoviral activity against human rhinovirus serotypes 9,14 and 25; assay type: functional, organism-based
Enterovirus [3] = experiment: In vitro anti-rhinoviral activity against human rhinovirus serotypes 2,3,9,14,16,25 and 39; assay type: functional, organism-based
[4] = Half-life upon exposure to human plasma; assay type: ADME, organism-based
Procedure, shortened: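 Pooled heparinized human plasma (10 donors) or 100 mM potassium phosphate pH 7.4 buffer (n = 3 each), spiked to final 25 μM compound from acetonitrile stock. Incubated at 37 °C for 1–3 h with regular sampling. Protein precipitated with acetonitrile, then LC quantification against a 0.05–40 μg/mL standard curve. Half-life by linear regression of mean concentration-time data.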

Caco-2 = details: Homo sapiens
[5] = Compound was tested in vitro for loss of compound after 2 hours exposure to hepatocytes of dog at 25 uM concentration; assay type: ADME, organism-based, Canis lupus familiaris, Hepatocyte; details: read-out: Metabolism
[6] = Compound was tested in vitro for loss of compound after 30 min exposure to liver microsomes of dog at 25 uM concentration; assay type: ADME, organism-based, Canis lupus familiaris; details: read-out: Metabolism
Procedure, shortened: (§1)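 Pooled liver microsomes (dog, monkey or human; 1 mg/mL, 6–8 livers) with 2 mM NADPH in 100 mM potassium phosphate, pH 7.4, preincubated 1 min at 37 °C. Started with 25 μM compound, run 30 min, quenched with acetonitrile. Time-zero controls quenched before compound addition. Remaining compound by reversed-phase HPLC at 215 nm. Reported as % metabolized.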

[7] = Compound was tested in vitro for loss of compound after 2 hours exposure to hepatocytes of human at 25 uM concentration; assay type: ADME, organism-based, Hepatocyte; details: read-out: Metabolism
[8] = Compound was tested in vitro for loss of compound after 2 hours exposure to hepatocytes of monkey at 25 uM concentration; assay type: ADME, cell-based, Hepatocyte; details: simiiformes, read-out: Metabolism
[9] = Compound was tested for human plasma protein binding; assay type: ADME, cell-free
Procedure, shortened: (§2)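 Ultrafiltration binding. Compound added from 1 mM and 0.1 mM stocks into heparinized dog or human plasma or pH 7.4 phosphate buffer, giving final 1 and 10 μM. Incubated 1 h at 37 °C, then centrifugal ultrafiltration. Filtrate and whole plasma quantified by LCMS with internal standard. % free = filtrate/whole plasma × 100. Three replicates per species per concentration.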

[10] = Thermodynamic aqueous solubility was determined; assay type: physicochemical; details: buffer
Procedure, shortened: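 1–2 mg compound stirred in 1 mL of pH 7.0, 50 mM phosphate buffer at room temperature for 4 h. Filtered through a 0.45 μm filter. Filtrate concentration determined by HPLC against a standard of known concentration.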

[11] = Compound was tested for plasma concentration in dogs 7 hours after oral administration (30 mg/kg); assay type: ADME, organism-based, Canis lupus familiaris; details: dog
Procedure, shortened: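 Male beagle dogs (BW ~9.3 kg, n = 3), single oral dose of 30 mg/kg. Vehicle was 80:20 propylene glycol:sterile water (15.0 mg/mL) or, in some studies, a 0.5% carboxymethyl cellulose suspension. Blood sampled up to 24 h. Plasma level at 7 h determined by LCMS. Noncompartmental analysis of individual concentration-time profiles.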

Canis familiaris = organism: Canis familiaris; experiment: Compound was tested for plasma protein binding of dog; assay type: ADME, organism-based, Canis lupus familiaris
Procedure, shortened: as §2

[12] = Compound was tested for plasma concentration in CM-monkeys 7 hours after oral administration (50 mg/kg); assay type: ADME, organism-based, Macaca fascicularis; details: cynomolgus monkey
Procedure, shortened: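 Male CM-monkeys (BW ~3.9 kg, n = 3), single oral dose of 50 mg/kg in 80:20 propylene glycol:sterile water at 15.0 mg/mL. Blood sampled periodically up to 24 h post-dose. Plasma concentration at 7 h measured by LCMS. Parameters from noncompartmental analysis of individual concentration-time data.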

[13] = Compound was tested in vitro for loss of compound after 30 min exposure to liver microsomes of human at 25 uM concentration; assay type: ADME, organism-based; details: read-out: Metabolism
Procedure, shortened: as §1

C#CC[C@@H](C(=O)N[C@H](/C=C/C(=O)OC1CCCCC1)C[C@@H]1CCNC1=O)n1cccc(NC(=O)c2cc(C)on2)c1=O
K obs / 1 [1]: 34000 M⁻¹ s⁻¹
EC50 (Enterovirus [2]): 406 nM

CC[C@@H](C(=O)N[C@H](/C=C/C(=O)OC(C)C)C[C@@H]1CCNC1=O)n1cccc(NC(=O)c2cc(C)on2)c1=O
K obs / 1 [1]: 36000 M⁻¹ s⁻¹
EC50 (Enterovirus [2]): 322 nM

C#CC[C@@H](C(=O)N[C@H](/C=C/C(=O)OC(C)(C)C)C[C@@H]1CCNC1=O)n1cccc(NC(=O)c2cc(C)on2)c1=O
K obs / 1 [1]: 60500 M⁻¹ s⁻¹
EC50 (Enterovirus [3]): 361 nM

C#CC[C@@H](C(=O)N[C@H](/C=C/C(=O)OC1CCCCCC1)C[C@@H]1CCNC1=O)n1cccc(NC(=O)c2cc(C)on2)c1=O
K obs / 1 [1]: 47000 M⁻¹ s⁻¹
EC50 (Enterovirus [2]): 812 nM

CC[C@@H](C(=O)N[C@H](/C=C/C(=O)OC1CCCCC1)C[C@@H]1CCNC1=O)n1cccc(NC(=O)c2cc(C)on2)c1=O
K obs / 1 [1]: 23000 M⁻¹ s⁻¹
EC50 (Enterovirus [2]): 313 nM

CC[C@@H](C(=O)N[C@H](/C=C/C(=O)OC1CCCCCC1)C[C@@H]1CCNC1=O)n1cccc(NC(=O)c2cc(C)on2)c1=O
K obs / 1 [1]: 15000 M⁻¹ s⁻¹

C#CC[C@@H](C(=O)N[C@H](/C=C/C(=O)OCc1ccccc1)C[C@@H]1CCNC1=O)n1cccc(NC(=O)c2cc(C)on2)c1=O
half-life [4]: 4.3 h
Papp (Caco-2): 18 10e-6 cm s-1
metabolised at 2 h, 25 µM [5]: 61%
metabolised at 0.5 h, 25 µM [6]: 67%
K obs / 1 [1]: 300000 M⁻¹ s⁻¹
metabolised at 2 h, 25 µM [7]: 51%
metabolised at 2 h, 25 µM [8]: 69%
Free [9]: 13%
solubility thermodynamic [10]: 22 µg/mL (≈ 37.6 µM)
concentration at 7 h [11]: 563 nM
EC50 (Enterovirus [3]): 36 nM
Free (Canis familiaris): 25%
concentration at 7 h [12]: 3 nM
metabolised at 0.5 h, 25 µM [13]: 52%

CC[C@@H](C(=O)N[C@H](/C=C/C(=O)OCc1ccccc1)C[C@@H]1CCNC1=O)n1cccc(NC(=O)c2cc(C)on2)c1=O
half-life [4]: 2.5 h
Papp (Caco-2): 11 10e-6 cm s-1
metabolised at 2 h, 25 µM [5]: 55%
metabolised at 0.5 h, 25 µM [6]: 69%
K obs / 1 [1]: 210000 M⁻¹ s⁻¹
metabolised at 2 h, 25 µM [7]: 27%
Free [9]: 8%
solubility thermodynamic [10]: 41 µg/mL (≈ 71.2 µM)
concentration at 7 h [11]: 156 nM
EC50 (Enterovirus [3]): 64 nM
Free (Canis familiaris): 20%
metabolised at 0.5 h, 25 µM [13]: 56%

C#CC[C@@H](C(=O)N[C@H](/C=C(\C)C(=O)OCC)C[C@@H]1CCNC1=O)n1cccc(NC(=O)c2cc(C)on2)c1=O
K obs / 1 [1]: 12500 M⁻¹ s⁻¹
EC50 (Enterovirus [3]): 1460 nM

C#CC[C@@H](C(=O)N[C@H](/C=C/C(=O)OC1CCCC1)C[C@@H]1CCNC1=O)n1cccc(NC(=O)c2cc(C)on2)c1=O
half-life [4]: 12.5 h
Papp (Caco-2): 36 10e-6 cm s-1
metabolised at 0.5 h, 25 µM [6]: 76%
K obs / 1 [1]: 186000 M⁻¹ s⁻¹
Free [9]: 7%
solubility thermodynamic [10]: 15 µg/mL (≈ 26.6 µM)
concentration at 7 h [11]: 160 nM
EC50 (Enterovirus [3]): 174 nM
Free (Canis familiaris): 20%
metabolised at 0.5 h, 25 µM [13]: 59%

CC[C@@H](C(=O)N[C@H](/C=C/C(=O)OCC(C)(C)C)C[C@@H]1CCNC1=O)n1cccc(NC(=O)c2cc(C)on2)c1=O
K obs / 1 [1]: 38200 M⁻¹ s⁻¹
EC50 (Enterovirus [3]): 310 nM
